High-throughput results (PubChem BioAssay)
GPR7 antag = antagonists of human GPR7 (neuropeptides B/W receptor 1); P48145; inhibition, % at 4.4 µM; GPR7-expressing cells, fluorescence antagonist assay; actives 1.1% (n = 290,000); in the data active = inhibition above about 16%, passing the limit was not always enough;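 also: cells stimulated with the agonist NPW; 0% = agonist with vehicle and 100% = vehicle without agonist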
Target sequence (P48145 whole entry, looked up): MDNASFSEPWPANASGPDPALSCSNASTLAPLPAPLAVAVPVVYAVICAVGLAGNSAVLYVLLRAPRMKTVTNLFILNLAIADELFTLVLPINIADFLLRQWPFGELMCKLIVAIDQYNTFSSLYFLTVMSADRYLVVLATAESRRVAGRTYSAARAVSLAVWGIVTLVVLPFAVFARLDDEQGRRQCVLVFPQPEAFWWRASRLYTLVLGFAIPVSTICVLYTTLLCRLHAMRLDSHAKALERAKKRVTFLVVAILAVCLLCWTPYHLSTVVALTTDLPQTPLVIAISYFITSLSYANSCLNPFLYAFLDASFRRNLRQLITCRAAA
OX1R antag-1 = antagonists of human orexin 1 receptor (OX1R) | OX1R-expressing cells, FRET antagonist read-out | actives 1.8% (n = 330,000) | inhibition, % at 6.6 µM; in the data active = inhibition mostly above about 38%, no sharp cut-off; inactive = mostly below about 40%;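 also: 0% = agonist challenge alone and 100% = reference antagonist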
Target sequence (O43613 whole entry, looked up): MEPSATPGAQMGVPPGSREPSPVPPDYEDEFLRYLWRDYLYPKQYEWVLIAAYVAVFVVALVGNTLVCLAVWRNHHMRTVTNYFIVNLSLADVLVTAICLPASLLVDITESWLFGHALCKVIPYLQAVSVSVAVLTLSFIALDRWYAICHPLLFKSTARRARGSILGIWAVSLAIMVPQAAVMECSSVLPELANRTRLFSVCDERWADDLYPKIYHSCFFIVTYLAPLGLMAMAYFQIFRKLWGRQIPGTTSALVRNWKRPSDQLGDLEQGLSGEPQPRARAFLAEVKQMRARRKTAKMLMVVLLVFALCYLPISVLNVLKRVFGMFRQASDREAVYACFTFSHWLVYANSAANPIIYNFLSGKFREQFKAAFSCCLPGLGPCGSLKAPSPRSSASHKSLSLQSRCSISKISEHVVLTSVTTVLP
zfTRPN1 agonist = zebrafish TRPN1 (NompC) channel agonism. HEK293 zebrafish TRPN1-YFP, Fluo-8 calcium fluorescence; 100% = response to 87 µM carbachol. activation, % at 3 µM. actives 0.18% (n = 220,000). AID 1424;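 active = activation above its plate's cutoff, the mean activation of test wells on that plate plus 3 SD, cut at about 19% in these data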;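 also: 0% = DMSO alone and 100% = 87 µM carbachol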
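Material – zebrafish TRPN1-YFP in HEK293 cells · Doses – 3 µM single point · Schedule – dye 1 h 37 °C plus 30 min RT · Signal – Fluo-8 calcium fluorescence, excitation 470-495 nm, emission 515-575 nm · Read-out – % activation versus carbachol response · Control set – carbachol high, DMSO low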
OX1R antag-2 = human HCRTR1 antagonism | O43613 | CHO/OX1R cells, Fluo-8 calcium fluorescence, orexin A | inhibition, % at 5 µM | actives 0.43% (n = 330,000);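 active = inhibition above its plate's threshold, mean inhibition of all tested compounds on the plate plus 3 SD, cut at about 37% in these data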;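 also: 0% = orexin A challenge wells and 100% = SB-334867-A antagonist wells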
TRPML3 agonist = human mucolipin-3 channel agonism; Q8TDD5; HEK293 TRPML3-YFP, Fluo-8 calcium fluorescence; 100% = the carbachol control signal; activation, % at 3 µM; actives 0.29% (n = 220,000);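 active = activation above its plate's cutoff, the mean activation of the plate's test wells plus 3 SD, cut at about 12% in these data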;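 also: 0% = DMSO only wells and 100% = carbachol wells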
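Material: TRPML3-YFP stable HEK293 cells | Dosing: One concentration, 3 µM nominal, 0.3% DMSO | Timing: 125 s total fluorescence read per well | Technique: Fluo-8 calcium dye fluorescence, ex 470-495, em 515-575 nm | Measure: Percent activation from peak-to-basal fluorescence ratio, scaled between DMSO and carbachol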
CHO parental Ca = counter-screen for OX1R antagonists: effect in parental CHO cells; parental CHO-K1, ATP-induced calcium, Fluo-8 fluorescence; actives 0.63% (n = 330,000); inhibition, % at 5.6 µM;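 active = inhibition above that plate's mean sample inhibition plus 3 SD, cut at about 26% in these data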;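 also: 0% = ATP-challenged DMSO wells and 100% = DMSO wells without ATP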
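Assay system: parental CHO cells; Read-out basis: percent inhibition of ATP-evoked calcium rise, normalized to controls; Benchmarks: ATP and no-ATP DMSO wells; Compound dosing: single nominal dose of 5.6 µM per compound; Signal: Fluo-8 calcium dye fluorescence; Also added: ATP as calcium-mobilizing challenge; Repeats: singlicate.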
GPR7 antag conf = confirmation of human GPR7 antagonists. shares compounds with GPR7 antag. GPR7-expressing cells, calcium fluorescence antagonist mode. inhibition, % at 4.4 µM. actives 52% (n = 2,400); in the data active = inhibition above about 24%;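 also: stimulated with the GPR7 agonist NPW; 0% = agonist plus vehicle and 100% = vehicle alone without agonist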
MCHR1 antagonist = counter-screen for GPR7 antagonists: antagonists of human MCHR1; inhibition, % at 4.4 µM; shares compounds with GPR7 antag; AID 2148; actives 62% (n = 2,400); MCHR1-expressing cells, fluorescence antagonist assay; in the data active = inhibition above about 22%;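 also: 0% = vehicle with agonist and 100% = vehicle without agonist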
Active calls of the source: *; · = not tested or not shown; + = active, no number. Rows were chosen to be rich in hits. Some 3.2% of all compounds tested hit in one or more screens of this group.

SMILES	GPR7 antag	OX1R antag-1	zfTRPN1 agonist	OX1R antag-2	TRPML3 agonist	CHO parental Ca	GPR7 antag conf	MCHR1 antagonist
Cc1ccc2c(c1)C(N1CCCC1=O)CC(c1ccco1)N2 (stereo unspecified)	31.0*	27.1	-0.7	-25.6	0.5	-21.6	-2.7	-2.9
CCOc1ccc(C(=O)NN2CCOCC2)cc1	-8.0	3.5	·	8.4	·	9.2	·	·
Cc1c(CCOC(=O)c2cc([N+](=O)[O-])cc([N+](=O)[O-])c2)sc[n+]1CC(=O)c1ccccc1	-7.6	26.2	-0.8	-16.4	0.7	-23.3	·	·
Cc1c(Cl)ccc2c1NC(=O)[C@]21N[C@@H](Cc2ccccc2)[C@H]2C(=O)N(c3ccc(F)cc3)C(=O)[C@H]21	35.7*	2.5	6.3	18.8	7.7	5.3	67.4*	69.4*
Cc1ccc(C2NC(=NCc3ccccc3)Nc3nc(C)cc(=O)n32)cc1 (stereo unspecified)	26.5*	5.7	-2.8	-24.6	-0.8	-8.5	-0.2	10.6
CCOC(=O)CC1C(=O)NCCN1C(=O)c1ccc(C)cc1 (stereo unspecified)	-3.1	3.3	·	-4.4	·	-6.2	·	·
O=C(C[n+]1cc(-c2ccccc2)n2c1CCCCC2)c1ccc(Cl)cc1	8.0	6.8	-0.3	4.8	-0.1	-7.2	·	·
COc1ccc(NC(=O)c2cc3c(CO)cnc(C)c3oc2=Nc2cc(OC)cc(OC)c2)cc1	36.5*	10.9	·	-25.1	·	-30.1	-21.1	-2.8
O=C(O)C[C@H]1c2cc(C(F)(F)F)ccc2S(=O)(=O)N1C1CCN(Cc2ccccc2)CC1	·	25.8	·	-1.2	·	-7.9	·	·
COc1cccc(/C=N/Nc2ccc(Cl)nn2)c1OC	·	29.9	·	-13.9	·	4.3	·	·
Cn1c(=O)c2c(ncn2CC(=O)Nc2cc(S(=O)(=O)N3CCCCC3)ccc2Cl)n(C)c1=O	·	9.9	·	-14.6	·	8.6	·	·
O=c1cc(C(F)(F)F)oc2c1ccc1ccccc12	-5.1	11.1	-0.2	-5.6	0.2	-8.1	·	·
c1ccc(C(c2nnnn2Cc2cccs2)N2CCN(C3CCCC3)CC2)cc1 (stereo unspecified)	-1.0	12.1	0.8	-22.7	1.3	-9.1	·	·
CCN(c1ccc(NC(=O)COC(=O)c2ccc([N+](=O)[O-])o2)cc1)C(C)C	·	9.6	·	-22.2	·	-1.0	·	·
CCOc1ccc(N/C(=N/c2nc(C)cc(C)n2)NC(=O)CC)cc1	21.1*	2.7	1.7	-19.0	0.5	-15.9	0.8	7.5
O=C(Nc1cc(C(F)(F)F)ccc1Cl)c1ccc(NC(=O)C(F)(F)F)cc1	-6.7	8.3	0.2	-14.0	0.9	-5.2	·	·
COc1ccc(S(=O)(=O)N2CCOCC2)cc1Br	-4.1	17.7	-0.1	-9.7	0.6	12.8	·	·
COc1ccc(C(=O)Oc2c(C)occc2=O)cc1OC	-20.2	17.0	1.1	-3.4	0.7	-5.6	·	·
Cc1ccc(S(=O)(=O)N2[C@@H](c3ccc(F)cc3)C(C(=O)O)=CC[C@H]2c2ccc(C(C)C)cc2)cc1	·	14.5	·	-4.5	·	6.9	·	·
COC(=O)c1ccc(NC(=O)Nc2ccc([N+](=O)[O-])cc2)cc1	46.7*	45.4	·	37.1*	·	67.3*	70.8*	67.3*
CC(C)NS(=O)(=O)c1ccc(CCC(=O)N2CCCCC2)cc1	22.5*	7.0	1.5	-24.0	0.6	13.4	-12.3	2.1
COc1ccc(NC(=O)C(C)Oc2ccc(/C(C)=N\O)cc2)cc1 (stereo unspecified)	41.9*	5.7	9.6	7.0	4.0	5.7	43.4*	34.1*
Cc1cccc(-c2noc(CN(C(=O)c3c(-c4ccccc4Cl)noc3C)C(C)C)n2)c1	-4.2	17.3	0.9	-3.7	0.2	23.8	·	·
CCN(CC)C(=O)CSc1nc2c(sc(=S)n2CC)c(=O)n1-c1ccccc1	0.9	9.4	1.5	-32.6	-0.4	-22.4	·	·
CC(C)CS(=O)(=O)C1=NN2C(=N)/C(=C\c3ccc(OC(=O)c4ccco4)cc3)C(=O)N=C2S1	43.0*	4.6	·	-13.3	·	-3.8	42.2*	34.3*
SMILES	GPR7 antag	OX1R antag-1	zfTRPN1 agonist	OX1R antag-2	TRPML3 agonist	CHO parental Ca	GPR7 antag conf	MCHR1 antagonist
COc1ccc(C(CNC(=O)c2ccc3c(c2)C(=O)N(CCC(C)C)C3=O)N2CCOCC2)cc1 (stereo unspecified)	29.0*	9.0	-0.2	-25.4	-0.1	-33.6	-2.0	12.2
Cc1nonc1OCCNCCNc1ccc([N+](=O)[O-])cc1Cl	24.8*	34.1	-0.2	-19.4	0.3	-4.6	11.6	11.3
CC(C)Nc1nc(NC(C)C)nc(N(C)C(N)=O)n1	7.9	7.3	-1.0	-8.4	0.1	-4.5	·	·
Cc1ccc(NC(=O)CN2C(=O)NC(C)(c3ccc(Cl)cc3)C2=O)cc1 (stereo unspecified)	22.5*	8.4	·	-8.8	·	4.3	42.7*	28.5*
CC(C)(C)C(=O)NC(=S)NNC(=O)c1ccc(Cl)cc1Cl	32.3*	0.2	170.5*	63.4*	103.2*	52.3*	40.3*	37.0*
Cc1cc(NC(=O)CN2C(=O)NC(C)(c3ccc(OC(F)F)cc3)C2=O)no1 (stereo unspecified)	50.2*	-2.8	14.6	0.2	7.3	-6.9	51.2*	47.8*
CCOC(=O)/C(C)=C1\NC(C)(C)Cc2ccccc21	23.9*	·	2.7	·	-0.1	·	13.7	7.5
CN(C)CCNC(=O)c1ccc(COc2ccc(Cl)cc2Cl)cc1	30.0*	5.9	2.7	-14.3	2.5	-4.5	40.1*	51.6*
C[C@@H](C(=O)NCCc1ccccc1)N1C(=O)N2CCc3c([nH]c4ccccc34)[C@@]2(C)C1=O	24.4*	15.3	·	-22.3	·	-16.9	16.2	27.2*
COc1ccccc1N1CCN(C(=O)/C=C/c2cccc([N+](=O)[O-])c2)CC1	31.5*	3.5	-1.6	-12.5	-0.5	-15.6	16.1	33.0*
CC(NCc1ccc(OCc2ccc(Cl)cc2)cc1)C(O)c1ccccc1 (stereo unspecified)	27.3*	6.4	2.4	-2.6	2.1	33.8	58.2*	80.9*
O=S(=O)(/C=C/c1ccccc1)c1ccccc1	-4.7	9.1	-2.0	-2.3	-0.2	14.1	·	·
Cn1c(=O)c(NCCO)c2c3c(cccc31)C(=O)c1ccccc1-2	61.5*	73.6	454.3*	103.2*	282.3*	96.2*	59.5*	81.8*
CCn1c(SCC(=O)Nc2ccc3[nH]c(=O)[nH]c3c2)nc2ccccc21	·	5.1	·	10.6	·	-10.9	·	·
O=[N+]([O-])c1ccc(S(=O)(=O)NCCCc2ccccc2)cc1	·	-0.3	·	-19.6	·	-15.8	·	·
